The record followed here is ChEMBL document CHEMBL5360543, “Designed multiple ligands for the treatment of type 2 diabetes mellitus and its complications: Discovery of (5-arylidene-4-oxo-2-thioxothiazolidin-3-yl)alkanoic acids active as novel dual-targeted PTP1B/AKR1B1 inhibitors” (Eur J Med Chem, 2023).

Calls of active or inactive are those of the source. The rule behind the calls is not given here. Where only a bound is given, the exact number is not on record here.

In data set [1] the target is T1, Tyrosine-protein phosphatase non-receptor type 1 (Homo sapiens, UniProt P18031).
T1 sequence (P18031 whole entry): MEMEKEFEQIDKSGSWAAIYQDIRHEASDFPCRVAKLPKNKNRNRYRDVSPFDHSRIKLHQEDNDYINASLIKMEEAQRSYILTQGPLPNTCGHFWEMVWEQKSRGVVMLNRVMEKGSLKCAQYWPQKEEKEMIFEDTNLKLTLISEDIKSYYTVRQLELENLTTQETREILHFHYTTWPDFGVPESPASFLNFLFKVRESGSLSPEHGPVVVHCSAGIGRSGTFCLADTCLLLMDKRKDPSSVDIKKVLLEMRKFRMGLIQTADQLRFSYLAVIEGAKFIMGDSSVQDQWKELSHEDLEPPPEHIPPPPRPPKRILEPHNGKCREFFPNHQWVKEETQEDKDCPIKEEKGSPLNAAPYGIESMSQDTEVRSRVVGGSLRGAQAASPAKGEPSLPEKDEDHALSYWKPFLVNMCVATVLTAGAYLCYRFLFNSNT
The experiment in a line: Inhibition of N-terminal polyHis-tagged human PTP1B1 (1 to 303 residues) expressed in Escherichia coli BL21(DE3)pLysS using pNPP as substrate by spectrophotometric analysis. An outline of the steps: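 His-tagged human PTP1B (1–303) from E. coli BL21(DE3)pLysS, assayed in 0.075 M β,β-dimethylglutarate pH 7.0 with 1 mM EDTA, 0.1 mM DTT and pNPP. Reaction stopped with 0.1 M KOH; p-nitrophenol read at 400 nm. IC50 from 15–16 inhibitor concentrations in triplicate, normalized to control, fitted by nonlinear regression. Single-point residual activity at 5 µM.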

Data set [2] deals with T2, Tyrosine-protein phosphatase non-receptor type 2 (Homo sapiens, UniProt P17706).
T2 sequence (P17706 whole entry): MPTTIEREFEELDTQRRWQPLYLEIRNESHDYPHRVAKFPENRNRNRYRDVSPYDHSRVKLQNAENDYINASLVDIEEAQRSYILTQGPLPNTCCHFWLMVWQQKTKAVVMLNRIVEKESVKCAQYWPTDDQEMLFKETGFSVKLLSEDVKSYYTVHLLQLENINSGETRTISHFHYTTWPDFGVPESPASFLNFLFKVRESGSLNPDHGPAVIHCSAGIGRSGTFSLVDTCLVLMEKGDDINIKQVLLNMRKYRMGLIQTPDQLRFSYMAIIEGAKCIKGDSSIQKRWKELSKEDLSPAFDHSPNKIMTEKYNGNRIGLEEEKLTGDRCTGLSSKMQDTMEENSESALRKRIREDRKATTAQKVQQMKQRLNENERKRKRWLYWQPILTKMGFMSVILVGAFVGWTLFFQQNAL
Description: Inhibition of N-terminal polyHis-tagged human recombinant TC-PTPb (1 to 415 residues) expressed in Escherichia coli BL21(DE3)pLysS.

Data set [3] deals with T3, Aldo-keto reductase family 1 member B1 (Homo sapiens, UniProt P15121). The experiment in a line: Reversible inhibition of human recombinant AKR1B1 expressed in Escherichia coli BL21(DE3)pLysS assessed as recovery of enzyme activity using L-idose as substrate measured after extensive dialysis by NADPH oxidation based absorbance analysis. The arrangement: scale not given: the % may be the effect or the level left.

Data set [4] deals with T3, Aldo-keto reductase family 1 member B1. Description: Mixed non-competitive inhibition of human recombinant AKR1B1 expressed in Escherichia coli BL21(DE3)pLysS assessed as apparent dissociation constant for EI complex using L-idose as substrate by secondary plot analysis. An outline of the steps:
(§1)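 AKR1B1 rates measured at varied L-idose concentrations with and without several inhibitor concentrations, then Lineweaver–Burk analysis. […] Tight binders fitted with the Morrison equation, KM for L-idose taken as 3.8 mM. At least three independent experiments.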

For data set [5] the target is unchanged. The experiment in a line: Ratio of Ki for human recombinant AKR1B1 expressed in Escherichia coli BL21(DE3)pLysS assessed as apparent dissociation constant for EI complex to Ki for human recombinant AKR1B1 expressed in Escherichia coli BL21(DE3)pLysS assessed as apparent dissociation constant for ESI complex. An outline of the steps: as §1
The test system of data set [6] is C2C12. Description: Cytotoxicity against mouse C2C12 cells assessed as reduction in cell viability at 20 uM incubated for 24 hrs by MTT assay. It is filed as toxicity, cell-based. The following applies: c2c12, 24 h. The procedure, abridged:
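C2C12 myoblasts were differentiated for 96 h in DMEM with 2% horse serum, then held 24 h in complete medium with 20 µM compound, DMSO vehicle as control. MTT 0.5 mg/mL was added, cells lysed in DMSO, absorbance read, and values normalized to vehicle. Quadruplicate, mean ± SD (n = 4).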
For orientation: Formazan colour is commonly taken as a measure of viable cells.

For data set [7], the target named is T4, Tyrosine-protein phosphatase non-receptor type 1 (Mus musculus) (UniProt P35821).
T4 sequence (whole entry): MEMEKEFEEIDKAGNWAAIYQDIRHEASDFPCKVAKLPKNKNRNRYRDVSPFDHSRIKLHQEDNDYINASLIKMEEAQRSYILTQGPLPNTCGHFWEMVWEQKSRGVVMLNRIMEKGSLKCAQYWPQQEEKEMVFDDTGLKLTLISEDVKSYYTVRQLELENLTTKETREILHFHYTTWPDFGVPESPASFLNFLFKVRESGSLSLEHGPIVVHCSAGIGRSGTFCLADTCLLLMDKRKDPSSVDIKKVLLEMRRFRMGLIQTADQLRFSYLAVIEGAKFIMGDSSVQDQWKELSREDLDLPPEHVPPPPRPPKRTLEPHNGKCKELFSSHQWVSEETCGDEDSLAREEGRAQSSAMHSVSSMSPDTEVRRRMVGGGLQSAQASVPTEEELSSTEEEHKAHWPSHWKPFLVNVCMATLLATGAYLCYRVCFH
Description: Inhibition of PTP1B in mouse C2C12 cells assessed as potentiation of insulin-induced Akt phosphorylation by measuring increase in ratio of pAkt to Akt at 20 uM treated for 15 mins in presence of insulin by western blot analysis. It is filed as cell-based. An outline of the steps:
(§2)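 C2C12 cells starved 24 h, then given 10 nM insulin, 20 µM compound, or both, for 15 min. Washed in cold PBS, lysed in 1X Laemmli buffer, run on SDS-PAGE, blotted to PVDF. Probed with antibodies to phospho-Akt and total Akt, with actin as loading control. Bands quantified; triplicate, mean ± SD (n = 3).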

Data set [8] has as its system C2C12. Description: Insulin-mimetic activity in mouse C2C12 cells assessed as stimulation of 2-NBDG uptake at 20 uM pretreated with compound for 15 mins followed by 2-NBDG addition and measured after 3 hrs by flow cytometry. It is filed as functional, cell-based. The conditions noted are these: time 195.0 min. The procedure, abridged:
(§3)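 C2C12 cells serum-starved 24 h, then 15 min with 10 nM insulin, 20 µM compound, or both. Washed, then 3 h in starvation medium containing 40 µM 2-NBDG. Trypsinized, washed, and fluorescence measured by flow cytometry. Quadruplicate; mean fluorescence ± SD.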
A general note: In flow cytometry, cells or beads pass a laser one at a time.

Data set [9] relates to C2C12. Description: Insulin-mimetic activity in mouse C2C12 cells assessed as stimulation of 2-NBDG uptake at 20 uM pretreated with compound and insulin for 15 mins followed by 2-NBDG addition and measured after 3 hrs by flow cytometry. In kind it is functional, cell-based. The following applies: time 195.0 min. The procedure, abridged: as §3
The test system of data set [10] is C2C12. The experiment in a line: Effect on total Akt protein expression in mouse C2C12 cells at 20 uM incubated for 15 mins by SDS-PAGE analysis. In kind it is functional, cell-based. The procedure, abridged:
as §2

Data set [11] relates to C2C12. Description: Effect on total Akt protein expression in mouse C2C12 cells at 20 uM incubated for 15 mins in presence of insulin by SDS-PAGE analysis. It is filed as functional, cell-based. An outline of the steps: as §2

As to `O=C(O)CCN1C(=O)/C(=C/c2cccc(OCCCCc3ccccc3)c2)SC1=S`, the IC50 (in general, the midpoint of a concentration-inhibition curve) is 3.2 µM in [1] and 25.8 µM in [2]. For the same compound, the Activity in data set [3] was more than 90%; in the data set on C2C12 [6], “Non-Toxic”. Also, in data set [4], the Ki is 4 µM. Further, the Ratio Ki in data set [5] stood at 2. Also, the inhibition result in data set [7] was “Active”. The outcome with C2C12 [8] and in the data set on C2C12 [9] was Active. Moreover, the outcome in the data set on C2C12 [10] and in the data set with C2C12 [11] was inactive.
Regarding `O=C(O)CN1C(=O)/C(=C/c2cccc(OCCCCc3ccccc3)c2)SC1=S`, the half-maximal inhibitory concentration (IC50) in [1] was found to be 4.3 µM; in data set [2] it was 9 µM. Moreover, the Activity in data set [3] is more than 90%; in the data set with C2C12 [6] it was “Non-Toxic”. The Ki in data set [4] was found to be 0.08 µM. Moreover, in data set [5], the Ratio Ki is 2. In addition, the inhibition result in data set [7] was “Active”. Besides, the outcome with C2C12 [8] and in the data set on C2C12 [9] was Active. Further, the result in the data set on C2C12 [10] and in the data set on C2C12 [11] was inactive.
